{
  "source": "ChEMBL document CHEMBL1155270",
  "about": "“Modifications at the C-terminus to improve pyrrole-imidazole polyamide activity in cell culture” (J Med Chem, 2009)",
  "key": {"U-251 [1]": {"test_system": "U-251", "test": "Inhibition of desferrioxamine-induced VEGF mRNA expression in human U251 cells at 0.02 to 0.2 uM by quantitative RT-PCR analysis", "assay_type": "functional, cell-based", "in_short": "(§1)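 In U251 cells, induced VEGF mRNA was quantified by real-time RT-PCR after polyamide at 1, 0.2 and 0.02 μM, with DMSO ≤0.1%. Values were normalized to untreated induced cells; uninduced and DMSO-vehicle controls were run alongside.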"}, "Nucleic Acid [2]": {"test_system": "Nucleic Acid", "test": "Binding affinity to 14mer DNA assessed as change in melting temperature by spectrophotometry", "assay_type": "nucleic-acid assay", "in_short": "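Thermal melting of 14-mer oligonucleotide duplexes (HRE or ARE sequence) with and without polyamide, read by UV spectrophotometry in 1 cm quartz cuvettes with a thermostatted holder. Buffer was 10 mM sodium cacodylate, 10 mM KCl, 10 mM MgCl2, 5 mM CaCl2, pH 7.0. ΔTm is taken relative to the free duplex.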"}, "LNCaP [3]": {"test_system": "LNCaP", "test": "Inhibition of desferrioxamine-induced VEGF mRNA expression in human LNCAP cells at 1 to 2 uM by quantitative RT-PCR analysis", "assay_type": "functional, cell-based"}, "Nucleic Acid [4]": {"test_system": "Nucleic Acid", "test": "Binding affinity to 5'-TTGCAGAACAGCAA-3' sequence of DNA assessed as change in melting temperature by spectrophotometry", "assay_type": "nucleic-acid assay"}, "LNCaP [5]": {"test_system": "LNCaP", "test": "Inhibition of dihydrotestosterone-induced prostate specific antigen expression in human LNCAP cells at 5 uM by quantitative RT-PCR analysis", "assay_type": "functional", "in_short": "(§2)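 LNCaP cells were induced with 1 nM DHT and PSA mRNA measured by quantitative real-time RT-PCR. Oxime-linked polyamides were given at 5, 1 and 0.1 μM, and unconjugated controls at 5 μM, with DMSO ≤0.1%. Expression was normalized to untreated DHT-induced cells; uninduced and DMSO controls were included.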"}, "LNCaP [6]": {"test_system": "LNCaP", "test": "Cytotoxicity against human LNCAP cells after 48 hrs by WST1 assay", "assay_type": "functional, cell-based", "in_short": "(§3)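 LNCaP cells were seeded at 10-15 × 10^2 per well and allowed to settle 48 h before polyamide was added as 2× media solutions (DMSO <0.1%). After 48 h exposure, media was replaced and cells recovered 24 h. WST-1 was added for 30 min and A450 read. Wells were corrected for media-only background and normalized to untreated controls.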"}, "LNCaP [7]": {"test_system": "LNCaP", "test": "Cytotoxicity against human LNCAP cells at 5 uM after 48 hrs by WST1 assay", "assay_type": "functional, cell-based"}, "Nucleic Acid [8]": {"test_system": "Nucleic Acid", "test": "Binding affinity to 5'-GTGCATACGTGGGC-3' sequence of DNA assessed as change in melting temperature by spectrophotometry", "assay_type": "nucleic-acid assay"}, "U-251 [9]": {"test_system": "U-251", "test": "Inhibition of desferrioxamine-induced VEGF mRNA expression in human U251 cells at 1 uM by quantitative RT-PCR analysis", "assay_type": "functional", "in_short": "as §1"}, "LNCaP [10]": {"test_system": "LNCaP", "test": "Inhibition of dihydrotestosterone-induced prostate specific antigen expression in human LNCAP cells at 0.1 to 5 uM by quantitative RT-PCR analysis", "assay_type": "functional, cell-based", "in_short": "as §2"}, "LNCaP [11]": {"test_system": "LNCaP", "test": "Cytotoxicity against human LNCAP cells assessed as cell viability at 0.01 to 30 uM after 48 hrs by WST1 assay", "assay_type": "functional", "in_short": "as §3"}, "LNCaP [12]": {"test_system": "LNCaP", "test": "Cytotoxicity against human LNCAP cells at 0.02 to 50 uM after 48 hrs by WST1 assay", "assay_type": "functional, cell-based", "in_short": "as §3"}, "U-251 [13]": {"test_system": "U-251", "test": "Cytotoxicity against human U251 cells at 0.002 to 10 uM after 48 hrs by WST1 assay", "assay_type": "functional, cell-based", "in_short": "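U251 cells were plated at 10-15 × 10^2 per well. After 24 h, polyamide was added in 2× media, with a 10–0.002 μM range for the core-less oxime controls. Cells were treated 48 h, then given fresh media for 24 h recovery. WST-1 was read at 450 nm after 30 min, with background correction and normalization to untreated wells.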"}, "U-251 [14]": {"test_system": "U-251", "test": "Cytotoxicity against human U251 cells after 48 hrs by WST1 assay", "conditions": "U-251, 48 h"}},
  "note": "Active and inactive are the calls of the source. The rule behind the calls is not given here.",
  "data": [
    {"smiles": "Cn1cc(NC(=O)c2cc(NC(=O)c3cc(NC(=O)c4nc(NC(=O)[C@H](N)CCNC(=O)c5nc(NC(=O)c6cc(NC(=O)c7nc(NC(=O)c8nccn8C)cn7C)cn6C)cn5C)cn4C)cn3C)cn2C)cc1C(=O)NCCCO/N=C\\c1cccc(F)c1", "values": [
      {"measurement": "inhibition", "setting": "U-251 [1]", "result": "Active"},
      {"measurement": "ΔTm", "setting": "Nucleic Acid [2]", "result": 0.9, "unit": "°C"},
      {"measurement": "inhibition", "setting": "LNCaP [3]", "result": "Active"}
    ]},
    {"smiles": "Cn1cc(NC(=O)c2cc(NC(=O)c3cc(NC(=O)c4nc(NC(=O)[C@H](N)CCNC(=O)c5cc(NC(=O)c6cc(NC(=O)c7cc(NC(=O)c8nccn8C)cn7C)cn6C)cn5C)cn4C)cn3C)cn2C)cc1C(=O)NCCCO/N=C\\c1cccc(F)c1", "values": [
      {"measurement": "ΔTm", "setting": "Nucleic Acid [4]", "result": 12.5, "unit": "°C"},
      {"measurement": "inhibition", "setting": "LNCaP [5]", "result": "Active"},
      {"measurement": "IC50", "setting": "LNCaP [6]", "result": 0.6, "unit": "µM"},
      {"measurement": "Activity", "setting": "LNCaP [7]", "result": "Active"}
    ]},
    {"smiles": "Cn1cc(NC(=O)c2cc(NC(=O)c3cc(NC(=O)c4nc(NC(=O)[C@H](N)CCNC(=O)c5cc(NC(=O)c6cc(NC(=O)c7cc(NC(=O)c8nccn8C)cn7C)cn6C)cn5C)cn4C)cn3C)cn2C)cc1C(=O)NCCCON", "values": [
      {"measurement": "ΔTm", "setting": "Nucleic Acid [4]", "result": 11.2, "unit": "°C"},
      {"measurement": "inhibition at 5 µM", "setting": "LNCaP [5]", "result": 50, "unit": "%"}
    ]},
    {"smiles": "CN(CCCNC(=O)c1cccc(C(=O)O)c1)CCCNC(=O)c1cc(NC(=O)c2cc(NC(=O)c3nc(NC(=O)c4cc(NC(=O)[C@H](N)CCNC(=O)c5nc(NC(=O)c6cc(NC(=O)c7cc(NC(=O)c8sccc8Cl)cn7C)cn6C)cn5C)cn4C)cn3C)cn2C)cn1C", "values": [
      {"measurement": "ΔTm", "setting": "Nucleic Acid [8]", "result": 11.7, "unit": "°C"},
      {"measurement": "inhibition", "setting": "U-251 [9]", "result": "Active"}
    ]},
    {"smiles": "Cn1cc(NC(=O)c2cc(NC(=O)c3cc(NC(=O)c4nc(NC(=O)[C@H](N)CCNC(=O)c5nc(NC(=O)c6cc(NC(=O)c7nc(NC(=O)c8nccn8C)cn7C)cn6C)cn5C)cn4C)cn3C)cn2C)cc1C(=O)NCCCO/N=C\\c1ccc(F)cc1", "values": [
      {"measurement": "inhibition", "setting": "U-251 [1]", "result": "Active"},
      {"measurement": "ΔTm", "setting": "Nucleic Acid [2]", "result": 0.8, "unit": "°C"},
      {"measurement": "inhibition", "setting": "LNCaP [3]", "result": "Active"}
    ]},
    {"smiles": "Cn1cc(NC(=O)c2cc(NC(=O)c3nc(NC(=O)c4cc(NC(=O)[C@H](N)CCNC(=O)c5nc(NC(=O)c6cc(NC(=O)c7cc(NC(=O)c8nccn8C)cn7C)cn6C)cn5C)cn4C)cn3C)cn2C)cc1C(=O)NCCCO/N=C\\c1cccc(F)c1", "values": [
      {"measurement": "ΔTm", "setting": "Nucleic Acid [2]", "result": 4, "unit": "°C"},
      {"measurement": "inhibition", "setting": "LNCaP [10]", "result": "Active"},
      {"measurement": "IC50", "setting": "LNCaP [6]", "result": "≥ 30", "unit": "µM"},
      {"measurement": "Activity", "setting": "LNCaP [11]", "result": "<50", "unit": "%"}
    ]},
    {"smiles": "CC(=O)NCCCO/N=C\\c1ccc(F)cc1", "values": [
      {"measurement": "Activity", "setting": "LNCaP [12]", "result": "inactive"},
      {"measurement": "Activity", "setting": "U-251 [13]", "result": "inactive"},
      {"measurement": "IC50", "setting": "U-251 [14]", "result": "> 10", "unit": "µM"},
      {"measurement": "IC50", "setting": "LNCaP [6]", "result": "> 50", "unit": "µM"}
    ]},
    {"smiles": "Cn1cc(NC(=O)c2cc(NC(=O)c3cc(NC(=O)c4nc(NC(=O)[C@H](N)CCNC(=O)c5cc(NC(=O)c6cc(NC(=O)c7cc(NC(=O)c8nccn8C)cn7C)cn6C)cn5C)cn4C)cn3C)cn2C)cc1C(=O)NCCCNC(=O)c1cccc(C(=O)O)c1", "values": [
      {"measurement": "ΔTm", "setting": "Nucleic Acid [4]", "result": 11.1, "unit": "°C"},
      {"measurement": "IC50", "setting": "LNCaP [6]", "result": "> 30", "unit": "µM"},
      {"measurement": "Activity", "setting": "LNCaP [11]", "result": "<50", "unit": "%"}
    ]},
    {"smiles": "Cn1cc(NC(=O)c2cc(NC(=O)c3cc(NC(=O)c4nc(NC(=O)[C@H](N)CCNC(=O)c5nc(NC(=O)c6cc(NC(=O)c7nc(NC(=O)c8nccn8C)cn7C)cn6C)cn5C)cn4C)cn3C)cn2C)cc1C(=O)NCCCO/N=C\\c1cccc(C(=O)O)c1", "values": [
      {"measurement": "inhibition", "setting": "U-251 [1]", "result": "Active"},
      {"measurement": "ΔTm", "setting": "Nucleic Acid [2]", "result": 0.8, "unit": "°C"},
      {"measurement": "inhibition", "setting": "LNCaP [3]", "result": "Active"}
    ]},
    {"smiles": "NCCCO/N=C\\c1cccc(C(=O)O)c1", "values": [
      {"measurement": "Activity", "setting": "LNCaP [12]", "result": "inactive"},
      {"measurement": "Activity", "setting": "U-251 [13]", "result": "inactive"},
      {"measurement": "IC50", "setting": "U-251 [14]", "result": "> 10", "unit": "µM"},
      {"measurement": "IC50", "setting": "LNCaP [6]", "result": "> 50", "unit": "µM"}
    ]},
    {"smiles": "Cn1cc(NC(=O)c2cc(NC(=O)c3nc(NC(=O)c4cc(NC(=O)[C@H](N)CCNC(=O)c5nc(NC(=O)c6cc(NC(=O)c7cc(NC(=O)c8nccn8C)cn7C)cn6C)cn5C)cn4C)cn3C)cn2C)cc1C(=O)NCCCON", "values": [
      {"measurement": "ΔTm", "setting": "Nucleic Acid [2]", "result": 2, "unit": "°C"},
      {"measurement": "inhibition at 5 µM", "setting": "LNCaP [5]", "result": 10, "unit": "%"}
    ]},
    {"smiles": "Cn1cc(NC(=O)c2cc(NC(=O)c3nc(NC(=O)c4cc(NC(=O)[C@H](N)CCNC(=O)c5nc(NC(=O)c6cc(NC(=O)c7cc(NC(=O)c8nccn8C)cn7C)cn6C)cn5C)cn4C)cn3C)cn2C)cc1C(=O)NCCCO/N=C\\c1ccc(F)cc1", "values": [
      {"measurement": "ΔTm", "setting": "Nucleic Acid [2]", "result": 3.4, "unit": "°C"},
      {"measurement": "inhibition", "setting": "LNCaP [10]", "result": "Active"},
      {"measurement": "IC50", "setting": "LNCaP [6]", "result": "≥ 30", "unit": "µM"},
      {"measurement": "Activity", "setting": "LNCaP [11]", "result": "<50", "unit": "%"}
    ]},
    {"smiles": "NCCCO/N=C\\c1ccc(F)cc1", "values": [
      {"measurement": "Activity", "setting": "LNCaP [12]", "result": "inactive"},
      {"measurement": "Activity", "setting": "U-251 [13]", "result": "inactive"},
      {"measurement": "IC50", "setting": "U-251 [14]", "result": "> 10", "unit": "µM"},
      {"measurement": "IC50", "setting": "LNCaP [6]", "result": "> 50", "unit": "µM"}
    ]},
    {"smiles": "CC(=O)NCCCO/N=C\\c1cccc(C(=O)O)c1", "values": [
      {"measurement": "Activity", "setting": "LNCaP [12]", "result": "inactive"},
      {"measurement": "Activity", "setting": "U-251 [13]", "result": "inactive"},
      {"measurement": "IC50", "setting": "U-251 [14]", "result": "> 10", "unit": "µM"},
      {"measurement": "IC50", "setting": "LNCaP [6]", "result": "> 50", "unit": "µM"}
    ]}
  ]
}
